What was measured:
[1] = Drug degradation in phosphate citric acid buffer at pH 7.4 at 37 degC at 0.5 mM by HPLC-UV analysis; format: physicochemical; conditions: pH 7.4, 500 µM
Procedure, shortened: (§1)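 Aliquots over time quenched to pH 1.5 with HCl, quantified by HPLC against standard curves (peak area ratio to DMPA). k from slope of ln(C/Co) versus time, pseudo-first-order; half-life derived.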

[2] = Drug degradation in 0.5M phosphate citric acid buffer at 0.5 mM at pH 7.4 at 37 degC by HPLC-UV analysis; format: physicochemical; conditions: pH 7.4, 500 µM; procedure, shortened: as §1
[3] = Half life of the compound in 0.5M phosphate citric acid buffer at 0.5 mM at pH 7.4 at 37 degC by HPLC-UV analysis; format: ADME; procedure, shortened: as §1
[4] = Stability of compound in 0.5M phosphate citric acid buffer assessed as autoxidative conversion at 0.1 mM at pH 7.4 at 37 degC for 90 mins by HPLC-UV analysis; format: physicochemical; conditions: pH 7.4, 1.5 h, 100 µM
Procedure, shortened: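 Incubated 90 min at 37 °C. Dibenzocyclooctadiene formation monitored by HPLC, with products examined by MS and NMR. NDGA served as positive control.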

[5] = Stability of compound assessed as level of starting material at 37 degC for 6 hrs in presence of 20 fold excess of glutathione; format: physicochemical; conditions: read-out: Stability
Procedure, shortened: (§2)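 Substrate and DMPA internal standard, 0.5 mM each, incubated in phosphate–citrate buffer (0.5 M, pH 7.4) at 37 °C for 6 h with or without 20-fold excess glutathione. Samples acidified to pH 1.5 and analysed directly by HPLC and ESI-MS. Relative percentage of starting material, cyclised product and adduct reported.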

[6] = Stability of compound assessed as level of starting material at 37 degC for 6 hrs in absence of glutathione; format: physicochemical; conditions: read-out: Stability; procedure, shortened: as §2
[7] = Stability of compound assessed as formation of 5,6,7,8-Tetrahydro-dibenzo[a,c]cyclooctene-2,3,10,11-tetraol in phosphate citric acid buffer at pH 7.4 at 37 degC by HPLC-UV analysis; format: physicochemical
Procedure, shortened: (§3)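 Formation rate of the dibenzocyclooctadiene inferred from loss of the parent substrate (0.5 mM, DMPA internal standard) in phosphate–citric acid buffer (0.5 M, pH 7.4) at 37 °C. Aliquots acidified to pH 1.5 with HCl and analysed by HPLC; first-order k from ln(C/Co) versus time, relative rate versus NDGA.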

[8] = Stability of compound assessed as formation of 5,6,7,8-Tetrahydro-dibenzo[a,c]cyclooctene-2,3,10,11-tetraol in phosphate citric acid buffer at pH 7.4 at 37 degC by HPLC-UV analysis relative to NDGA; format: physicochemical; procedure, shortened: as §3
[9] = Stability of compound in 0.5M phosphate citric acid buffer assessed as drug degradation at 0.5 mM at pH 7.4 at 37 degC for 48 hrs by HPLC-UV analysis; format: physicochemical; conditions: read-out: Drug degradation; procedure, shortened: as §1
[10] = Drug degradation in phosphate citric acid buffer at pH 7.4 at 37 degC by HPLC-UV analysis relative to cNDGA; format: physicochemical
Procedure, shortened: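 Cyclised dibenzocyclooctadiene derivative (0.5 mM) with DMPA internal standard incubated in phosphate–citric acid buffer (0.5 M, pH 7.4) at 37 °C; aliquots acidified to pH 1.5 and parent loss followed by HPLC. First-order rate constant from ln(C/Co) versus time, expressed relative to cNDGA.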

[11] = Stability of compound assessed as formation of cNDGA in phosphate citric acid buffer at pH 7.4 at 37 degC by HPLC-UV analysis; format: physicochemical; procedure, shortened: as §3
[12] = Dissociation constant, pKa of compound; format: physicochemical

Row | SMILES | K [2] [×10⁻⁵ /s] | half-life at 500 µM [3] [h] | Drug metabolism [4] | further results
1 | CC1Cc2cc(O)c(O)cc2-c2cc(O)c(O)cc2CC1C (centres undefined) | – | – | – | K [1]: 0.47 ×10⁻⁵ /s
2 | Oc1ccc(CCCCc2ccc(O)c(O)c2)cc1O | 13.1 | 1.47 | metabolite_detected | remaining at 6 h [5]: 95.5%; remaining at 6 h [6]: 8.52%; K [7]: 8.7 ×10⁻⁵ /s; Ratio [8]: 3.1
3 | CC(Cc1ccccc1)C(C)Cc1ccc(O)c(O)c1 (centres undefined) | 4.56 | 4.22 | metabolite_detected | –
4 | COc1cc(CC(C)C(C)Cc2ccccc2)ccc1O (centres undefined) | 3.5 | 5.49 | metabolite_detected | –
5 | CC(Cc1cccc(O)c1)C(C)Cc1cccc(O)c1 (centres undefined) | – | – | metabolite_detected | degraded at 48 h, 500 µM [9]: < 5%
6 | COc1ccc(CC(C)C(C)Cc2ccc(OC)c(O)c2)cc1O (centres undefined) | 4.11 | 4.68 | metabolite_detected | –
7 | Oc1cc2c(cc1O)-c1cc(O)c(O)cc1CCCC2 | – | – | – | K [1]: 1.75 ×10⁻⁵ /s; Ratio [10]: 3.7
8 | COc1ccc(CC(C)C(C)Cc2ccc(O)c(O)c2)cc1OC (centres undefined) | 4.16 | 4.62 | metabolite_detected | –
9 | COc1cc(CC(C)C(C)Cc2ccc(O)c(OC)c2)ccc1O (centres undefined) [DIHYDROGUAIARETIC ACID] | 2.87 | 6.7 | metabolite_detected | –
10 | CC(Cc1ccc(O)c(O)c1)C(C)Cc1ccc(O)c(O)c1 (centres undefined) [NORDIHYDROGUAIARETIC ACID] | 4.88 | 3.94 | metabolite_detected | remaining at 6 h [5]: 87.1%; remaining at 6 h [6]: 66.9%; K [11]: 2.78 ×10⁻⁵ /s; pKa [12]: 9.3
